Laboratory results as given in ChEMBL document CHEMBL3526049 (Drug Metab Dispos, 2012).

Key:
Assay type in all cases: ADME, organism-based
[1] = Oral bioavailability in MDR1A knockout Sprague-Dawley rat at 20 mg/kg by LC-MS/MS analysis; conditions: in vivo
Outline: (§1)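 Male Sprague-Dawley knockout rats or wild-type rats matched for age and weight, with femoral artery and vein cannulas. Crossover design: sulfasalazine 5 mg/kg iv bolus (water, pH 9–10) on day 0, then 20 mg/kg oral gavage (0.5% carboxymethyl cellulose in PBS, pH 7.4) on day 3. Arterial plasma collected 0–24 h. Sulfasalazine and sulfapyridine measured by LC-MS/MS; noncompartmental parameters; mean ± S.D., n = 4 to 8.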

[2] = Volume of distribution at steady state in MRP2 knockout Sprague-Dawley rat at 5 mg/kg, iv by LC-MS/MS analysis; parameters: dose 5 mg/kg, route intravenous; conditions: in vivo, read-out: Vdss; outline: as §1
[3] = Half life in wild-type Sprague-Dawley rat at 5 mg/kg, iv by LC-MS/MS analysis; parameters: dose 5 mg/kg, route intravenous; conditions: in vivo; outline: as §1
[4] = AUC (infinity) in MDR1A knockout Sprague-Dawley rat at 20 mg/kg, po by LC-MS/MS analysis; parameters: time infinity, dose 20 mg/kg, route oral; conditions: plasma
Outline: (§2)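 Male Sprague-Dawley knockout or age/weight-matched wild-type rats with femoral artery and vein cannulas. Crossover design: day 0 i.v. bolus 5 mg/kg sulfasalazine in water at pH 9–10, then day 3 gavage 20 mg/kg in 0.5% carboxymethyl cellulose/PBS pH 7.4. Arterial plasma was sampled to 24 h. Sulfasalazine and sulfapyridine were measured by LC-MS/MS (1–5000 ng/ml). Parameters are noncompartmental; n = 4–8, mean ± S.D.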

[5] = AUC (infinity) in MRP2 knockout Sprague-Dawley rat at 20 mg/kg, po by LC-MS/MS analysis; parameters: time infinity, dose 20 mg/kg, route oral; conditions: plasma; outline: as §2
[6] = Cmax in wild-type Sprague-Dawley rat at 20 mg/kg, po by LC-MS/MS analysis; parameters: dose 20 mg/kg, route oral; conditions: in vivo; outline: as §2
[7] = Tmax in MDR1A knockout Sprague-Dawley rat at 20 mg/kg, po by LC-MS/MS analysis; parameters: dose 20 mg/kg, route oral; conditions: in vivo
Outline: (§3)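 Male Sprague-Dawley rats (knockout or wild type, matched for age and weight) with femoral artery and vein cannulas, recovered ≥2 days. In an i.v./oral crossover with a 3-day washout, sulfasalazine was given by oral gavage at 20 mg/kg in 0.5% carboxymethyl cellulose/PBS pH 7.4. Arterial plasma was sampled 0–24 h and analysed by LC-MS/MS (1–5000 ng/ml). Noncompartmental analysis; n = 4 to 8.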

[8] = Tmax in MRP2 knockout Sprague-Dawley rat at 20 mg/kg, po by LC-MS/MS analysis; parameters: dose 20 mg/kg, route oral; conditions: in vivo; outline: as §3
[9] = Oral bioavailability in MRP2 knockout Sprague-Dawley rat at 20 mg/kg by LC-MS/MS analysis; conditions: in vivo; outline: as §1
[10] = AUC (infinity) in wild-type Wistar rat at 5 mg/kg, iv by LC-MS/MS analysis; parameters: time infinity, dose 5 mg/kg, route intravenous; conditions: plasma
Outline: (§4)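 Male Wistar wild-type or Mrp2-deficient TR⁻ rats with femoral artery and vein cannulas. Sulfasalazine was given as a 5 mg/kg i.v. bolus and as a 20 mg/kg oral dose. Arterial plasma was sampled to 24 h and analysed for parent and sulfapyridine by LC-MS/MS. Noncompartmental parameters; n = 3, mean ± S.D.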

[11] = AUC (infinity) in MRP2-deficient Wistar rat at 5 mg/kg, iv by LC-MS/MS analysis; parameters: dose 5 mg/kg, route intravenous, time infinity; conditions: plasma; outline: as §4
[12] = Clearance in MRP2-deficient Wistar rat at 5 mg/kg, iv by LC-MS/MS analysis; parameters: dose 5 mg/kg, route intravenous; conditions: in vivo; outline: as §4
[13] = Oral bioavailability in wild-type Wistar rat at 5 mg/kg by LC-MS/MS analysis; conditions: in vivo
Outline: (§5)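 Male Wistar wild-type rats and Mrp2-deficient TR⁻ rats with femoral artery and vein cannulas. Sulfasalazine given as an iv bolus (5 mg/kg, water at pH 9–10) and by oral gavage, each followed by arterial plasma sampling over 24 h. Sulfasalazine and sulfapyridine measured by LC-MS/MS; noncompartmental parameters; mean ± S.D., n = 3.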

[14] = Oral bioavailability in MRP2-deficient Wistar rat at 5 mg/kg by LC-MS/MS analysis; conditions: in vivo; outline: as §5
[15] = AUC (infinity) in wild-type Sprague-Dawley rat at 5 mg/kg, iv by LC-MS/MS analysis; parameters: time infinity, dose 5 mg/kg, route intravenous; conditions: plasma; outline: as §2
[16] = AUC (infinity) in MDR1A knockout Sprague-Dawley rat at 5 mg/kg, iv by LC-MS/MS analysis; parameters: time infinity, dose 5 mg/kg, route intravenous; conditions: plasma; outline: as §2
[17] = Clearance in BCRP knockout Sprague-Dawley rat at 5 mg/kg, iv by LC-MS/MS analysis; parameters: dose 5 mg/kg, route intravenous; conditions: in vivo; outline: as §2
[18] = Volume of distribution at steady state in wild-type Sprague-Dawley rat at 5 mg/kg, iv by LC-MS/MS analysis; parameters: dose 5 mg/kg, route intravenous; conditions: in vivo, read-out: Vdss; outline: as §1

bioavailability [1]: 2.8%
Vd [2]: 1.3 L/kg
half-life [3]: 96 min
AUC(0-inf) [4]: 711 ng·h/mL
AUC(0-inf) [5]: 635 ng·h/mL
Cmax [6]: 185 ng/mL
Tmax [7]: 18 min
Tmax [8]: 15 min
bioavailability [9]: 4%
AUC(0-inf) [10]: 12300 ng·h/mL
AUC(0-inf) [11]: 7730 ng·h/mL
clearance [12]: 10.9 mL/min/kg
bioavailability [13]: 3.8%
bioavailability [14]: 1.5%
AUC(0-inf) [15]: 8400 ng·h/mL
AUC(0-inf) [16]: 6260 ng·h/mL
clearance [17]: 7.8 mL/min/kg
Vd [18]: 0.168 L/kg
Structure (SMILES): O=C(O)c1cc(/N=N/c2ccc(S(=O)(=O)Nc3ccccn3)cc2)ccc1O [SULFASALAZINE]
